{"data": "Assay results from different studies", "note": "Lines come from different studies, so protocols differ."}
{"SMILES": "O=C(NCc1cn(Cc2ccc(Cl)cc2)nn1)Nc1ccc(Cl)cc1", "tested on": "L02", "assay": "cell growth or viability, CCK-8", "setting": "50 µM, 72 h", "endpoint": "viability", "value": "127%"}
{"SMILES": "COc1ccc(-c2c(Nc3ccccn3)[nH]c3c(C4=CCCCC4)c(-c4ccccc4)nn3c2=O)cc1", "test system": "human, plasma", "setting": "oral, 150 mg once daily, multiple doses, patients", "endpoint": "Cmax", "value": "4960 ng/mL"}
{"SMILES": "CC(C)n1c(C2CCNCC2)nc2c([N+](=O)[O-])c(Br)c(Br)cc21", "test system": "human, plasma", "setting": "oral, 100 mg, patients", "endpoint": "Cmax", "value": "73.2 ng/mL"}
{"SMILES": "COc1ccc(NC(=O)Nc2ccc(-c3cn(Cc4ccc(Br)cc4)nn3)cc2)cc1", "tested on": "L02", "assay": "cell growth or viability, CCK-8", "setting": "50 µM, 72 h", "endpoint": "viability", "value": "91.1%"}
{"SMILES": "O=C(COc1ccc(Cl)cc1)NC12CC(c3nnc([C@H]4C[C@@H](OC(F)(F)F)C4)o3)(C1)C2", "test system": "human, plasma", "setting": "oral, 100 mg, multiple doses, once daily, steady state, healthy volunteers", "endpoint": "Cmax", "value": "5.39 µM"}
{"SMILES": "O=C(Nc1ccc(-c2cn(Cc3ccc(Br)cc3)nn2)cc1)Nc1ccccc1Br", "tested on": "L02", "assay": "cell growth or viability, CCK-8", "setting": "50 µM, 72 h", "endpoint": "viability", "value": "104%"}
{"SMILES": "COc1ccc2c(c1)CN(C(=O)CCN1CCC(Cc3ccccc3)CC1)CC[S@@+]2[O-]", "test system": "male human, plasma", "setting": "intravenous, 0.05 mg/kg, healthy volunteers", "endpoint": "Cmax", "value": "130 ng/mL"}
{"SMILES": "O=C(Nc1ccc(Cl)cc1)Nc1cccc(-c2cn(Cc3ccc(Cl)cc3)nn2)c1", "tested on": "L02", "assay": "cell growth or viability, CCK-8", "setting": "50 µM, 72 h", "endpoint": "viability", "value": "102%"}
{"SMILES": "Cc1ccccc1Cn1cc(-c2cccc(NC(=O)Nc3ccc(F)cc3)c2)nn1", "tested on": "L02", "assay": "cell growth or viability, CCK-8", "setting": "50 µM, 72 h", "endpoint": "viability", "value": "103%"}
{"SMILES": "CNC(C)(C)COCC(=O)N1CCC[C@H](C(=O)NCc2nc(-c3ccc(C(F)(F)F)cc3)cs2)C1", "test system": "Caco-2", "endpoint": "efflux ratio", "value": 180}
{"SMILES": "O=C(Nc1ccc(Cl)cc1)Nc1ccc(-c2cn(Cc3cccc(Cl)c3)nn2)cc1", "tested on": "L02", "assay": "cell growth or viability, CCK-8", "setting": "50 µM, 72 h", "endpoint": "viability", "value": "92.6%"}
{"SMILES": "COc1ccc(NC(=O)NCc2cn(Cc3ccc(Br)cc3)nn2)cc1", "tested on": "L02", "assay": "cell growth or viability, CCK-8", "setting": "50 µM, 72 h", "endpoint": "viability", "value": "119%"}
